An excerpt weighted towards active compounds, which were near 1.8% of everything screened.
GSTO1 counter = blocks human GSTO1 in RBBP9 counter-screen; P78417; recombinant GSTO1, activity-based probe fluorescence polarization; inhibition, % at 5.96 µM; 1.1% of 300,000 active; AID 1974;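 active = inhibition above the campaign mean inhibition plus 3 SD, cut at about 35% in these data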;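 note: 0% = GSTO1-1 with DMSO and 100% = wells lacking GSTO1-1 enzyme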
Target sequence (P78417 whole entry, looked up): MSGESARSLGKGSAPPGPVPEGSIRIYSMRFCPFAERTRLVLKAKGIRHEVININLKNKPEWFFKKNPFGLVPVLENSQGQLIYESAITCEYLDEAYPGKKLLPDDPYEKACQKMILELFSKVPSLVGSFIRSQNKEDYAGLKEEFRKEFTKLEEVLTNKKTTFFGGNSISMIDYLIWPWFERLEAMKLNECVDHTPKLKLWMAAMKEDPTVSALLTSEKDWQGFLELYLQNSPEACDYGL
ZTA DNA inh = blocks Epstein-Barr virus ZTA, an EBNA-1 counter-screen; inhibition, % at 11 µM; AID 2234; P03206; ZTA-DNA binding, fluorescence polarization; 0.15% of 320,000 active; in the data active = inhibition above about 33%
proCasp3 act = activates human procaspase-3; P42574; recombinant procaspase-3 D3A, Ac-DEVD-pNA absorbance 405 nm; activation, % at 8.5 µM; 0.11% of 330,000 active;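 active = activation above the mean of all tested compounds plus 3 SD, cut at about 21% in these data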;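 note: 0% = DMSO alone and 100% = DMSO wells spiked with extra 5 µM PC-3 D3A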
Target sequence (P42574 whole entry D9A/D28A/D175A): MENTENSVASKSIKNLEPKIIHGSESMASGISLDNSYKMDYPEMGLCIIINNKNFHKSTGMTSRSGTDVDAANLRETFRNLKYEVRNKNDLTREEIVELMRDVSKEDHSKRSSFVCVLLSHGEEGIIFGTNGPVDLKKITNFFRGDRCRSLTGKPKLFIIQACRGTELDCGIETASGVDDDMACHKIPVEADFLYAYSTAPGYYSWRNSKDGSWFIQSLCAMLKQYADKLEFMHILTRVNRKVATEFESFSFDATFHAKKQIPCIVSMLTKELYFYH
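Assay system: Procaspase-3 D3A mutant, all three cleavage aspartates alanine. Buffer or medium: Zinc-free HEPES saline buffer with Triton X-100. Times: 1 h compound preincubation, 2 h substrate hydrolysis at 25 °C. Measured by: 405 nm absorbance of p-nitroaniline, reads at 0 and 120 min. Read-out basis: percent activation relative to control range. Replicates: singlicate.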
proCasp7 act = counter-screen for procaspase-3 activators: activators of human procaspase-7; recombinant procaspase-7, Ac-DEVD-pNA absorbance 405 nm; D23A/D198A/D206A triple mutant, cannot self-cleave; scale: DMSO 0, 5 µM enzyme 100; activation, % at 8.5 µM; 0.093% of 330,000 active; AID 463210;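 active = percent activation above the screen-wide mean plus 3 SD, cut at about 25% in these data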
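signal = Epi-absorbance of released pNA at 405 nm, two timepoints | assay system = Uncleavable procaspase-7 mutant enzyme | reagent = Ac-DEVD-pNA substrate, 400 µM as added | times = 1 h enzyme–compound preincubation and 2 h substrate reaction, both 25 °C | benchmarks = low DMSO alone, high DMSO plus 5 µM PC-7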
EBNA-1 inh = blocks EBNA-1 binding to DNA | EBNA-1 DNA binding, fluorescence polarization | inhibition, % at 14.8 µM | 0.34% of 300,000 active; in the data active = inhibition above about 28%
Apaf-1 inh = inhibitors of human Apaf-1 apoptosome; 0.71% of 330,000 active; AID 489030; reconstituted apoptosome caspase-3 activity, DEVD-Rh110 fluorescence; inhibition, % at 20 µM; O14727; active = inhibition of at least 40% at 20 µM;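 note: plate controls were DMSO wells for no effect and DEVD-CHO caspase inhibitor wells for full effect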
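detection = Rh110 fluorescence intensity | test system = biochemical Apaf-1 apoptosome reconstitution | also added = cytochrome c and DEVD-Rh110 substrate | schedule = 30 min plus 50 min, RT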
Apaf-1 inh conf = Apaf-1 inhibition, single-dose confirmed | shares compounds with Apaf-1 inh | inhibition, % at 20 µM | reconstituted apoptosome, caspase-3 DEVD-Rh110 fluorescence | 25% of 1,800 active;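 active = mean inhibition of at least 40% at 20 µM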;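 note: plate controls were DMSO wells for no effect and DEVD-CHO caspase inhibitor control wells for full effect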
Rh110 interf inh = Rh110 signal interference in Apaf-1 inhibitor counter-screen. shares compounds with Apaf-1 inh. Rh110 fluorescence interference, quenched caspase reaction. activation (fluorescence interference), % at 20 µM. 1,800 tested, under 10 active. AID 504615;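 active = signal rise of 40% or more at 20 µM, treated as a fluorescence artifact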
Active calls of the source: *; nt = no result shown; ! = not active in a repeat.

SMILES	GSTO1 counter	ZTA DNA inh	proCasp3 act	proCasp7 act	EBNA-1 inh	Apaf-1 inh	Apaf-1 inh conf	Rh110 interf inh
FC(F)(F)c1cc(CCN2CCNC[C@@H]2c2ccccc2)cc(C(F)(F)F)c1	nt	nt	5	10	nt	61*	17	8
O=C(O)c1cccc(NS(=O)(=O)c2ccc(-c3ccc(S(=O)(=O)Nc4cccc(C(=O)O)c4)cc3)cc2)c1	4	-3	6	-1	-3	6	nt	nt
COc1ccc(-n2nc3cc(N)c(Br)cc3n2)cc1	17	-2	0	-1	6	69*	4	4
O=C1C(Cl)=C(N2CCCCC2)C(=O)C(Cl)=C1c1cnc(N2CCCCC2)s1	nt	nt	nt	nt	nt	48*	25	6
Nc1ccc2cn[nH]c2c1	6	5	1	-2	-5	52*	30	-5
COc1ccc(N)c2c1OCCC2=O	6	-1	2	-13	2	87*	11	9
CC(CCc1ccccc1)NC(=O)CN1CCN(Cc2ccccc2)C1=O (configuration not stated)	1	-20	13	1	-12	-3	nt	nt
Cc1[nH]n(-c2ccccc2)c(=O)c1N=Nc1nccs1	15	-6	-10	-14	17	73*	35	19
CC(=O)NC1N=C(C)N(c2ccccc2)C1=O (configuration not stated)	18	0	-24	-16	-1	70*	9	-3
Cc1cccc(C(=O)N2CCN(CCNC(=O)C(=O)Nc3ccc(F)cc3)CC2)c1	4	-11	1	-6	-11	1	nt	nt
CCN1CCN(c2ccc(NC(=O)c3cc4ccccc4cc3OC)cc2C)CC1	nt	18	-1	18	nt	51*	17	10
COc1cccc(CN(C)C(=O)c2cc(S(=O)(=O)N3CCCC3)ccc2C)c1OC	nt	nt	-9	-1	nt	7	nt	nt
Cc1cc2cc(CNS(=O)(=O)c3ccccc3)ccc2n1C	5	10	3	2	0	61*	12	5
CN1CCN(CCCN2c3ccccc3Sc3ccc(C(F)(F)F)cc32)CC1	2	-4	0	7	-6	54*	11	8
Cc1cc2cc(CNC(=O)c3ccc(S(=O)(=O)N4CCCCC4)cc3)ccc2n1C	-2	11	-1	8	23	53*	17	1
Cc1cnc(C(=O)OCC(=O)N2c3ccccc3NC(=O)C2(C)C)cn1	0	7	0	8	1	-5	nt	nt
Cc1ccc(S(=O)(=O)Oc2ccc(/C=N/N=C3/NC(=O)C(CC(=O)O)S3)cc2)cc1 (configuration not stated)	nt	nt	nt	nt	nt	7	nt	nt
CN1CCN(c2ccc(NC(=O)c3cc(S(N)(=O)=O)ccc3N3CCOCC3)cc2)CC1	nt	-2	0	-7	nt	40*	5	8
COc1ccc(CCN(C)C(=O)C2CC(=O)N(Cc3ccc(C)cc3)C2)cc1OC (configuration not stated)	nt	-3	2	0	nt	56*	33	5
CN(CC(=O)Nc1ccc(F)cc1)C(=O)C1CC(=O)N(Cc2ccccc2)C1 (configuration not stated)	2	8	1	-9	11	44*	26	3
CCOc1ccc(NC(=S)N2CCC(NC(=O)c3ccco3)CC2)cc1	0	-9	-9	-13	1	7	nt	nt
Cc1ccc(S(=O)(=O)N(CC(O)CN2CCOCC2)c2cccc([N+](=O)[O-])c2)cc1 (configuration not stated)	-4	14	6	-3	-2	7	nt	nt
CC1CCC(NC(=O)c2ccc(COc3ccccc3)o2)CC1 (configuration not stated)	-4	-10	4	-2	-7	16	nt	nt
COc1ccc(O)c(C(c2c(C)[nH][nH]c2=O)c2c(C)[nH][nH]c2=O)c1	30	21	-2	-10	-2	67*	14	-1
COc1ccc(C(=O)N(Cc2ccccc2)c2cccc(C)c2)cc1S(=O)(=O)N1CCOCC1	-10	-21	-17	-1	4	45*	35	4
SMILES	GSTO1 counter	ZTA DNA inh	proCasp3 act	proCasp7 act	EBNA-1 inh	Apaf-1 inh	Apaf-1 inh conf	Rh110 interf inh
Cn1c(C(=O)N2CCCC(Nc3ccc(F)cc3)C2)cc2ccccc21 (configuration not stated)	4	10	-6	2	5	10	nt	nt
COc1cccc(CNC(=O)CSc2nnc3c(n2)[nH]c2ccccc23)c1	9	-13	-3	6	9	3	nt	nt
COCCCC/C(=N\OCCN)c1ccc(C(F)(F)F)cc1	1	-5	8	0	2	99*!	3	-3
COc1cc(OC)cc(C(=O)NNC(=O)CNC(=O)c2cccs2)c1	nt	8	1	2	nt	-1	nt	nt
C[C@H](CO)N1C[C@H](C)[C@@H](CN(C)Cc2ccc(Oc3ccccc3)cc2)Oc2c(NC(=O)C3CC3)cccc2C1=O	nt	nt	2	1	nt	43*	22	-4
Cc1ccc(SCC(=O)OCC(=O)NCCNC(=O)COC(=O)CSc2ccc(C)c(C)c2)cc1C	-2	-7	-9	4	-16	40*	20	16
Cc1ccc(CCNC(=O)c2cc(S(=O)(=O)N3CCCC3)cn2C)cc1	3	-3	10	0	0	6	nt	nt
CCCCCc1cc(=O)oc2c(C(CCN3CCCC(C)C3)c3ccc(OC)cc3)c(OC)cc(OC)c12 (configuration not stated)	1	-12	4	7	-1	66*	34	16
COc1ccccc1C1Nc2cccc3cccc(c23)N1	50*	3	4	-20	10	51*	31	7
CCOC(=O)Cc1csc(NC(=O)CSc2nc3sc(C(=O)O)c(C)c3c(=O)[nH]2)n1	6	-14	10	-1	-1	-2	nt	nt
CN1CCN(c2ccc(Cl)cc2NC(=O)CN2C(=O)NC(C)(c3ccccc3)C2=O)CC1 (configuration not stated)	-9	-21	-12	1	-8	38	nt	nt

Source: PubChem BioAssay (several laboratories)
